How the values were obtained:
Assay type in all cases: functional
BT-549 = test: Cytotoxicity against human BT549 cells assessed as cell growth at 0.1 uM after 48 hrs by sulforhodamine B assay; details: BT-549, 48 h, read-out: Activity
How it was run: (§1)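 NCI-60 five-dose screen. Cells were grown in RPMI 1640 with 5% FBS and 2 mM L-glutamine and preincubated 24 h. Compound (DMSO stock) was tested at 0.01, 0.1, 1, 10 and 100 µM for 48 h at 37 °C. Cells were fixed in situ with cold TCA (final 10%) and stained with 0.4% SRB. A515 was read, and percent growth was calculated against time-zero and control plates.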

HT-29 = test: Cytotoxicity against human HT-29 cells assessed as cell growth at 1 uM after 48 hrs by sulforhodamine B assay; details: HT-29, 48 h, read-out: Activity
How it was run: (§2)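 Five-dose NCI panel run at 0.01, 0.1, 1, 10 and 100 µM. Cells were in RPMI 1640 with 5% FBS and 2 mM L-glutamine, seeded at 5000–40,000 cells/well and pre-incubated 24 h. Drug was diluted from a DMSO stock into medium with 50 µg/ml gentamicin. Exposure was 48 h at 37 °C, 5% CO2. Cells were fixed with cold TCA and stained with 0.4% SRB, read at 515 nm. Percent growth came from time-zero, control and test absorbances.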

OVCAR-4 [1] = test: Cytotoxicity against human OVCAR4 cells assessed as cell growth at 1 uM after 48 hrs by sulforhodamine B assay; details: OVCAR-4, 48 h, read-out: Activity
PC-3 = test: Cytotoxicity against human PC3 cells assessed as cell growth at 0.01 uM after 48 hrs by sulforhodamine B assay; details: PC-3, 48 h, read-out: Activity
NCI-H322M = test: Cytotoxicity against human NCI-H322M cells assessed as cell growth at 10 uM after 48 hrs by sulforhodamine B assay; details: read-out: Activity
OVCAR-8 = test: Cytotoxicity against human OVCAR8 cells assessed as cell growth at 100 uM after 48 hrs by sulforhodamine B assay; details: OVCAR-8, 48 h, read-out: Activity
NCI/ADR-RES = test: Cytotoxicity against human NCI/ADR-RES cells assessed as cell growth at 1 uM after 48 hrs by sulforhodamine B assay; details: read-out: Activity
DU-145 [2] = test: Cytotoxicity against human DU145 cells assessed as cell growth at 10 uM after 48 hrs by sulforhodamine B assay; details: DU-145, 48 h, read-out: Activity; how it was run: as §2
SF-539 [3] = test: Cytotoxicity against human SF539 cells assessed as cell growth at 10 '-5 M after 48 hrs by sulforhodamine B assay; details: SF-539, 48 h, read-out: Activity
SK-MEL-2 = test: Cytotoxicity against human SK-MEL-2 cells assessed as cell growth at 10 '-5 M after 48 hrs by sulforhodamine B assay; details: SK-MEL-2, 48 h, read-out: Activity
SK-OV-3 = test: Cytotoxicity against human SKOV3 cells assessed as cell growth at 100 uM after 48 hrs by sulforhodamine B assay; details: SK-OV-3, 48 h, read-out: Activity
SK-MEL-28 = test: Cytotoxicity against human SK-MEL-28 cells assessed as cell growth at 10 '-5 M after 48 hrs by sulforhodamine B assay; details: SK-MEL-28, 48 h, read-out: Activity
IGROV-1 = test: Cytotoxicity against human IGROV1 cells assessed as cell growth at 0.01 uM after 48 hrs by sulforhodamine B assay; details: IGROV-1, 48 h, read-out: Activity
ACHN = test: Cytotoxicity against human ACHN cells assessed as cell growth at 100 uM after 48 hrs by sulforhodamine B assay; details: read-out: Activity; how it was run: as §1
SF-539 [4] = test: Growth inhibition of human SF539 cells after 48 hrs by sulforhodamine B assay; details: SF-539, 48 h
How it was run: (§3)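 Adherent NCI-60 lines were grown in RPMI 1640 with 5% FBS and 2 mM L-glutamine, plated at 5000–40,000 cells/well and preincubated 24 h. They were then exposed to five concentrations (0.01–100 µM, from a DMSO stock) for 48 h at 37 °C, 5% CO2. Cells were fixed with cold TCA (10% final, 60 min, 4 °C) and stained with 0.4% SRB. Dye was solubilized in 10 mM Tris base and A515 read. GI50 was derived from time-zero, control and treated absorbances.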

SF-295 = test: Cytotoxicity against human SF295 cells assessed as cell growth at 10 uM after 48 hrs by sulforhodamine B assay; details: SF-295, 48 h, read-out: Activity
DU-145 [5] = test: Cytotoxicity against human DU145 cells assessed as cell growth at 1 uM after 48 hrs by sulforhodamine B assay; details: DU-145, 48 h, read-out: Activity; how it was run: as §1
MCF7 = test: Cytotoxicity against human MCF7 cells assessed as cell growth at 10 '-5 M after 48 hrs by sulforhodamine B assay; details: MCF7, 48 h, read-out: Activity
RXF 393 = test: Cytotoxicity against human RXF393 cells assessed as cell growth at 1 uM after 48 hrs by sulforhodamine B assay; details: RXF 393, 48 h, read-out: Activity
OVCAR-3 [6] = test: Cytotoxicity against human OVCAR3 cells assessed as cell growth at 10 uM after 48 hrs by sulforhodamine B assay; details: OVCAR-3, 48 h, read-out: Activity
SR = test: Growth inhibition of human SR cells after 48 hrs by sulforhodamine B assay; details: for CC50: read-out: LC50 (the source's name)
How it was run: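 Leukemia suspension lines were grown in RPMI 1640 with 5% FBS and 2 mM L-glutamine and plated at 5000–40,000 cells/well with 24 h preincubation. They were treated at 0.01, 0.1, 1, 10 and 100 µM (DMSO stock) for 48 h at 37 °C. Settled cells were fixed with 80% TCA (16% final) and stained with 0.4% SRB in 1% acetic acid, then read at 515 nm. GI50 was calculated against time-zero and control wells.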

OVCAR-3 [7] = test: Growth inhibition of human OVCAR3 cells after 48 hrs by sulforhodamine B assay; details: OVCAR-3, 48 h; for CC50: read-out: LC50 (the source's name); how it was run: as §3
HOP-62 [8] = test: Cytotoxicity against human HOP62 cells assessed as cell growth at 0.1 uM after 48 hrs by sulforhodamine B assay; details: HOP-62, 48 h, read-out: Activity; how it was run: as §2
OVCAR-4 [9] = test: Cytotoxicity against human OVCAR4 cells assessed as cell growth at 0.01 uM after 48 hrs by sulforhodamine B assay; details: OVCAR-4, 48 h, read-out: Activity
SK-MEL-5 = test: Cytotoxicity against human SK-MEL-5 cells assessed as cell growth at 10 '-5 M after 48 hrs by sulforhodamine B assay; details: SK-MEL-5, 48 h, read-out: Activity
UACC-62 = test: Cytotoxicity against human UACC62 cells assessed as cell growth at 1 uM after 48 hrs by sulforhodamine B assay; details: UACC-62, 48 h, read-out: Activity
HOP-62 [10] = test: Cytotoxicity against human HOP62 cells assessed as cell growth at 0.01 uM after 48 hrs by sulforhodamine B assay; details: HOP-62, 48 h, read-out: Activity; how it was run: as §2
OVCAR-3 [11] = test: Cytotoxicity against human OVCAR3 cells assessed as cell growth at 0.1 uM after 48 hrs by sulforhodamine B assay; details: OVCAR-3, 48 h, read-out: Activity

Row | Compound | growth at 0.1 µM (BT-549) [%] | growth at 1 µM (HT-29) [%] | growth at 1 µM (OVCAR-4 [1]) [%] | growth at 0.01 µM (PC-3) [%] | growth at 10 µM (NCI-H322M) [%] | growth at 100 µM (OVCAR-8) [%] | growth at 1 µM (NCI/ADR-RES) [%] | growth at 10 µM (DU-145 [2]) [%] | growth at 10 µM (SF-539 [3]) [%] | growth at 10 µM (SK-MEL-2) [%] | growth at 100 µM (SK-OV-3) [%] | growth at 10 µM (SK-MEL-28) [%] | growth at 0.01 µM (IGROV-1) [%] | growth at 100 µM (ACHN) [%] | GI50 (SF-539 [4]) [µM] | LC50 (SF-539 [4]) [µM] | TGI (SF-539 [4]) [µM] | growth at 10 µM (SF-295) [%] | growth at 1 µM (DU-145 [5]) [%] | growth at 10 µM (MCF7) [%] | other results
1 | Cc1ccc2nc(Nc3c(C)cccc3C)sc2c1 | 99 | 39 | 71 | 102 | 67 | 45 | 40 | 75 | 45.3 | 34.6 | 54 | 45.5 | 107 | 49 | 66.8 | > 100 | > 100 | 15 | 94 | 19.8 | growth at 1 µM (RXF 393): 52%; growth at 10 µM (OVCAR-3 [6]): 52%; GI50 (SR): 0.412 µM; TGI (SR): > 100 µM; CC50 (SR): > 100 µM; GI50 (OVCAR-3 [7]): > 100 µM; TGI (OVCAR-3 [7]): > 100 µM; CC50 (OVCAR-3 [7]): > 100 µM; growth at 0.1 µM (HOP-62 [8]): 98%; growth at 0.01 µM (OVCAR-4 [9]): 97%; growth at 10 µM (SK-MEL-5): 26.8%; growth at 1 µM (UACC-62): 52%; growth at 0.01 µM (HOP-62 [10]): 109%; growth at 0.1 µM (OVCAR-3 [11]): 108%
2 | Clc1cccc(Cl)c1Nc1nc2cccc(Cl)c2s1 | 101 | 65 | 44 | 96 | -83 | -35 | 36 | -96 | -47.5 | -52.7 | -100 | -48.1 | 114 | -100 | 1.48 | 6.4 | 3.08 | -87 | 75 | -14.7 | growth at 1 µM (RXF 393): 45%; growth at 10 µM (OVCAR-3 [6]): -96%; GI50 (SR): 1.03 µM; TGI (SR): 3.24 µM; CC50 (SR): > 100 µM; GI50 (OVCAR-3 [7]): 0.983 µM; TGI (OVCAR-3 [7]): 2.2 µM; CC50 (OVCAR-3 [7]): 4.86 µM; growth at 0.1 µM (HOP-62 [8]): 96%; growth at 0.01 µM (OVCAR-4 [9]): 94%; growth at 10 µM (SK-MEL-5): -71.3%; growth at 1 µM (UACC-62): 51%; growth at 0.01 µM (HOP-62 [10]): 104%; growth at 0.1 µM (OVCAR-3 [11]): 97%

From ChEMBL document CHEMBL2040734, “Benzothiazoles: search for anticancer agents” (2012)
